According to ChEMBL document CHEMBL5096226, “Structure-Activity Relationship Study of Momordica Saponin II Derivatives as Vaccine Adjuvants” (J Med Chem, 2022):
Activity calls are given as the source filed them.

Legend:
Type in all cases: functional, organism-based
Mus musculus [1] = assay: Immuno-adjuvant activity in BALB/c mouse assessed as increase in anti-OVA IgG antibody in serum at 50 ug, sc administered on day 0, 14 and 28 and measured at 4 and 6 weeks in presence of chicken egg ovalbumin by ELISA; conditions: dose 50.0 µg, time 4-6 weeks
How it was run: (§1)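 Female BALB/c mice (8–10 wk, six per group) immunized s.c. with OVA 20 μg ± adjuvant on days 0, 14, 28. Tail-vein serum taken before each dose and 2 wk after the last. ELISA on OVA-coated (0.1 μg/mL) plates in borate saline pH 8.2. Twofold serum dilutions in duplicate, overnight at 4 °C. HRP anti-mouse IgG/subclass applied 4 h, OPD substrate, read at 490 nm. Concentrations from reference-serum standard curves (4-parameter fit).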

Mus musculus [2] = assay: Immuno-adjuvant activity in BALB/c mouse assessed as increase in anti-OVA IgG2a antibody in serum at 50 ug, sc administered on day 0, 14 and 28 and measured at 2 weeks in presence of chicken egg ovalbumin by ELISA; conditions: dose 50.0 µg, time 6.0 weeks, in the assay text read “measured at 6 weeks” for “measured at 2 weeks”; how it was run: as §1
Mus musculus [3] = assay: Immuno-adjuvant activity in BALB/c mouse assessed as increase in anti-OVA Ig2a antibody in serum at 50 ug, sc administered on day 0, 14 and 28 and measured at 4 weeks in presence of chicken egg ovalbumin by ELISA; conditions: dose 50.0 µg, time 6.0 weeks, in the assay text read “measured at 6 weeks” for “measured at 4 weeks”; how it was run: as §1
Mus musculus [4] = assay: Immuno-adjuvant activity in BALB/c mouse assessed as increase in intracellular level of INFgamma in spleen CD4+ cells at 50 ug, sc administered on day 0, 14 and 28 and measured at week 6 post immunization by flow cytometry analysis; conditions: dose 50.0 µg, time 6.0 weeks
How it was run: (§2)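 Female BALB/c mice (8–10 wk, six per group) given OVA 20 μg s.c. with adjuvant on days 0, 14, 28; spleens taken at week 6. Splenocytes stained with viability dye, Fc-blocked, surface-stained 30 min. For intracellular cytokines, cells stimulated 5 h with leukocyte activation cocktail plus GolgiPlug, then fixed/permeabilized. IL-21 detected with IL-21R Fc chimera. All steps at 4 °C. Read as MFI, mean ± SEM.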

Mus musculus [5] = assay: Immuno-adjuvant activity in BALB/c mouse Splenocyte assessed as increase in CD4+ surface expression of PD-1 at 50 ug, sc administered on day 0, 14 and 28 and measured at week 6 post immunization by flow cytometry analysis; conditions: dose 50.0 µg, time 6.0 weeks; how it was run: as §2
Mus musculus [6] = assay: Immuno-adjuvant activity in BALB/c mouse assessed as increase in intracellular level of INFgamma in spleen CD8+ cells at 50 ug, sc administered on day 0, 14 and 28 and measured at week 6 post immunization by flow cytometry analysis; conditions: dose 50.0 µg, time 6.0 weeks; how it was run: as §2
Mus musculus [7] = assay: Immuno-adjuvant activity in BALB/c mouse assessed as increase in CD19+ B cells in spleen at 50 ug, sc administered on day 0, 14 and 28 and measured at week 6 post immunization by flow cytometry analysis; conditions: dose 50.0 µg, time 6.0 weeks
How it was run: (§3)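 Female BALB/c mice (8–10 wk, six per group), OVA 20 μg s.c. plus adjuvant on days 0, 14, 28; spleens collected week 6. Single-cell splenocyte suspensions stained and analysed by flow cytometry. TFH gated PD-1+Bcl6+Foxp3−CD4+CD3+, TFR PD-1+Bcl6+Foxp3+CD4+CD3+, dark zone GC B cells CXCR4hiCD86loFas+GL-7+CD19+. Steps at 4 °C. Mean ± SEM; unpaired t tests.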

Mus musculus [8] = assay: Immuno-adjuvant activity in BALB/c mouse assessed as increase in ratio of TFH to TFR cells at 50 ug, sc administered on day 0, 14 and 28 and measured at week 6 post immunization by flow cytometry analysis; conditions: dose 50.0 µg, time 6.0 weeks; how it was run: as §3

Measured: Activity

C[C@@H]1O[C@@H](O[C@H]2[C@H](O)[C@@H](C(=O)NCCCCCCCCCCCOC(=O)c3ccccc3)O[C@@H](O[C@H]3CC[C@]4(C)[C@H]5CC=C6[C@@H]7CC(C)(C)CC[C@]7(C(=O)O[C@@H]7O[C@H](C)[C@H](O)[C@H](O)[C@H]7O[C@@H]7O[C@@H](C)[C@H](O[C@@H]8OC[C@@H](O)[C@H](O)[C@H]8O)[C@@H](O[C@@H]8O[C@H](CO)[C@@H](O)[C@H](O[C@@H]9OC[C@@H](O)[C@H](O)[C@H]9O)[C@H]8O)[C@H]7O)[C@H](O)C[C@@]6(C)[C@]5(C)CC[C@H]4[C@]3(C)C=O)[C@@H]2O[C@@H]2O[C@H](CO)[C@H](O)[C@H](O)[C@H]2O)[C@H](O)[C@H](O)[C@H]1O
active: Mus musculus [1] | Mus musculus [2]

COc1cccc(COC(=O)CCCCCCCCCCNC(=O)[C@H]2O[C@@H](O[C@H]3CC[C@]4(C)[C@H]5CC=C6[C@@H]7CC(C)(C)CC[C@]7(C(=O)O[C@@H]7O[C@H](C)[C@H](O)[C@H](O)[C@H]7O[C@@H]7O[C@@H](C)[C@H](O[C@@H]8OC[C@@H](O)[C@H](O)[C@H]8O)[C@@H](O[C@@H]8O[C@H](CO)[C@@H](O)[C@H](O[C@@H]9OC[C@@H](O)[C@H](O)[C@H]9O)[C@H]8O)[C@H]7O)[C@H](O)C[C@@]6(C)[C@]5(C)CC[C@H]4[C@]3(C)C=O)[C@H](O[C@@H]3O[C@H](CO)[C@H](O)[C@H](O)[C@H]3O)[C@@H](O[C@@H]3O[C@@H](C)[C@H](O)[C@@H](O)[C@H]3O)[C@@H]2O)c1
active: Mus musculus [3] | Mus musculus [4] | Mus musculus [5] | Mus musculus [6] | Mus musculus [7]

C[C@@H]1O[C@@H](O[C@H]2[C@H](O)[C@@H](C(=O)NCCCCCCCCCCC(=O)OCc3cccc([N+](=O)[O-])c3)O[C@@H](O[C@H]3CC[C@]4(C)[C@H]5CC=C6[C@@H]7CC(C)(C)CC[C@]7(C(=O)O[C@@H]7O[C@H](C)[C@H](O)[C@H](O)[C@H]7O[C@@H]7O[C@@H](C)[C@H](O[C@@H]8OC[C@@H](O)[C@H](O)[C@H]8O)[C@@H](O[C@@H]8O[C@H](CO)[C@@H](O)[C@H](O[C@@H]9OC[C@@H](O)[C@H](O)[C@H]9O)[C@H]8O)[C@H]7O)[C@H](O)C[C@@]6(C)[C@]5(C)CC[C@H]4[C@]3(C)C=O)[C@@H]2O[C@@H]2O[C@H](CO)[C@H](O)[C@H](O)[C@H]2O)[C@H](O)[C@H](O)[C@H]1O
not listed: Mus musculus [1] | Mus musculus [2]
active: all other assays above

COc1cc(COC(=O)CCCCCCCCCCNC(=O)[C@H]2O[C@@H](O[C@H]3CC[C@]4(C)[C@H]5CC=C6[C@@H]7CC(C)(C)CC[C@]7(C(=O)O[C@@H]7O[C@H](C)[C@H](O)[C@H](O)[C@H]7O[C@@H]7O[C@@H](C)[C@H](O[C@@H]8OC[C@@H](O)[C@H](O)[C@H]8O)[C@@H](O[C@@H]8O[C@H](CO)[C@@H](O)[C@H](O[C@@H]9OC[C@@H](O)[C@H](O)[C@H]9O)[C@H]8O)[C@H]7O)[C@H](O)C[C@@]6(C)[C@]5(C)CC[C@H]4[C@]3(C)C=O)[C@H](O[C@@H]3O[C@H](CO)[C@H](O)[C@H](O)[C@H]3O)[C@@H](O[C@@H]3O[C@@H](C)[C@H](O)[C@@H](O)[C@H]3O)[C@@H]2O)cc(OC)c1
active: Mus musculus [3]

C[C@@H]1O[C@@H](O[C@H]2[C@H](O)[C@@H](C(=O)NCCCCCCCCCCC(=O)OCc3cccc(Oc4ccccc4)c3)O[C@@H](O[C@H]3CC[C@]4(C)[C@H]5CC=C6[C@@H]7CC(C)(C)CC[C@]7(C(=O)O[C@@H]7O[C@H](C)[C@H](O)[C@H](O)[C@H]7O[C@@H]7O[C@@H](C)[C@H](O[C@@H]8OC[C@@H](O)[C@H](O)[C@H]8O)[C@@H](O[C@@H]8O[C@H](CO)[C@@H](O)[C@H](O[C@@H]9OC[C@@H](O)[C@H](O)[C@H]9O)[C@H]8O)[C@H]7O)[C@H](O)C[C@@]6(C)[C@]5(C)CC[C@H]4[C@]3(C)C=O)[C@@H]2O[C@@H]2O[C@H](CO)[C@H](O)[C@H](O)[C@H]2O)[C@H](O)[C@H](O)[C@H]1O
active: Mus musculus [3] | Mus musculus [5]

C[C@@H]1O[C@@H](O[C@H]2[C@H](O)[C@@H](C(=O)NCCCCCCCCCCC(=O)OCc3ccc(F)cc3)O[C@@H](O[C@H]3CC[C@]4(C)[C@H]5CC=C6[C@@H]7CC(C)(C)CC[C@]7(C(=O)O[C@@H]7O[C@H](C)[C@H](O)[C@H](O)[C@H]7O[C@@H]7O[C@@H](C)[C@H](O[C@@H]8OC[C@@H](O)[C@H](O)[C@H]8O)[C@@H](O[C@@H]8O[C@H](CO)[C@@H](O)[C@H](O[C@@H]9OC[C@@H](O)[C@H](O)[C@H]9O)[C@H]8O)[C@H]7O)[C@H](O)C[C@@]6(C)[C@]5(C)CC[C@H]4[C@]3(C)C=O)[C@@H]2O[C@@H]2O[C@H](CO)[C@H](O)[C@H](O)[C@H]2O)[C@H](O)[C@H](O)[C@H]1O
active: Mus musculus [3] | Mus musculus [5] | Mus musculus [6] | Mus musculus [7] | Mus musculus [8]

C[C@@H]1O[C@@H](O[C@H]2[C@H](O)[C@@H](C(=O)NCCCCCCCCCCNC(=O)c3ccccc3)O[C@@H](O[C@H]3CC[C@]4(C)[C@H]5CC=C6[C@@H]7CC(C)(C)CC[C@]7(C(=O)O[C@@H]7O[C@H](C)[C@H](O)[C@H](O)[C@H]7O[C@@H]7O[C@@H](C)[C@H](O[C@@H]8OC[C@@H](O)[C@H](O)[C@H]8O)[C@@H](O[C@@H]8O[C@H](CO)[C@@H](O)[C@H](O[C@@H]9OC[C@@H](O)[C@H](O)[C@H]9O)[C@H]8O)[C@H]7O)[C@H](O)C[C@@]6(C)[C@]5(C)CC[C@H]4[C@]3(C)C=O)[C@@H]2O[C@@H]2O[C@H](CO)[C@H](O)[C@H](O)[C@H]2O)[C@H](O)[C@H](O)[C@H]1O
active: Mus musculus [2]

C[C@@H]1O[C@@H](O[C@H]2[C@H](O)[C@@H](C(=O)NCCCCCCCCCCCOCc3ccccc3)O[C@@H](O[C@H]3CC[C@]4(C)[C@H]5CC=C6[C@@H]7CC(C)(C)CC[C@]7(C(=O)O[C@@H]7O[C@H](C)[C@H](O)[C@H](O)[C@H]7O[C@@H]7O[C@@H](C)[C@H](O[C@@H]8OC[C@@H](O)[C@H](O)[C@H]8O)[C@@H](O[C@@H]8O[C@H](CO)[C@@H](O)[C@H](O[C@@H]9OC[C@@H](O)[C@H](O)[C@H]9O)[C@H]8O)[C@H]7O)[C@H](O)C[C@@]6(C)[C@]5(C)CC[C@H]4[C@]3(C)C=O)[C@@H]2O[C@@H]2O[C@H](CO)[C@H](O)[C@H](O)[C@H]2O)[C@H](O)[C@H](O)[C@H]1O
active: Mus musculus [1] | Mus musculus [2]
